# In ChEMBL document CHEMBL4513216, “Probing the Open Global Health Chemical Diversity Library for Multistage-Active Starting Points for Next-Generation Antimalarials” (ACS Infect Dis, 2020):
# Assay: Toxicity liver stage against HepG2, at 10uM
# Assay type: cell-based
# Set-up: test concentration 10 uM, cell line HepG2-A16-CD81EGFP
# Settings: human, HepG2-A16-CD81EGFP cells; read-out: INHIBITION
# Procedure, shortened: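 Uninfected HepG2-A16-CD81EGFP cells, 3 × 10^3 per well, 1536-well, plated on prespotted compound at 10 μM final, parasite-free screening media added to match infected plates; puromycin 10 μM positive, DMSO 0.5% negative; run in parallel with 48 h PbLuc assay at 37 °C, 5% CO2; viability by CellTiter-Glo luminescence, normalized to controls.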
row,Structure (SMILES),cytotoxicity at 10 µM [%]
1,COCC(=O)N[C@H](C)c1onc(-c2ccc(F)cc2)c1C(=O)O,-8.15
2,CCCC(O)CN1CCC(=O)N(CC)Cc2cc3c(cc21)OCO3 (stereo not given),-18.5
3,O=C1CCNc2cc3c(cc2CN1Cc1ccco1)OCO3,6.36
4,CCN1Cc2cc(F)ccc2N(C(=O)C2CCC2)CCC1=O,-41.2
5,Cc1cc2ccccc2n1CC(=O)N[C@@H](C)C(=O)O,0.77
6,Cc1cc(C)nc(N2CCC(C(=O)Nc3n[nH]c(CC(C)C)n3)CC2)n1,5.61
7,Cn1cnnc1SCCCNC(=O)Nc1ncccn1,0.252
8,COc1ccc(CC(C)(O)CNC(=O)NCc2cccs2)cc1 (stereo not given),5.62
9,COC(=O)N1CCc2ccccc2C1C(=O)NCc1ccco1 (stereo not given),-1.94
10,O=C(Cc1ccccn1)N1C[C@@H](Oc2cccnc2)[C@H]2OCCC[C@H]21,7.8
11,CN(C)C(=O)COCC1CN(CC2CCOCC2)Cc2ncn(C)c21 (stereo not given),1.03
12,Cc1csc([C@H]2C[C@@H]3CCN(C(=O)c4ccnnc4)C[C@H]3O2)n1,-1.95
13,CCc1c(C)n(CC(C)=O)c2nc3ccccc3n2c1=O,5.44
14,O=C1CC(c2ccccc2F)c2c(n3ccsc3nc2=O)N1 (stereo not given),-5.93
15,CCCN(C(=O)COCC)c1cccc(C)c1,0.727
16,Cc1nc2[nH]cnc(NCCCN3CCOCC3)c-2n1,-13.3
17,CNC(=O)[C@@H]1CN(Cc2ccccc2)C[C@H]1C(=O)c1ccc(F)cc1,-0.17
18,CC(c1cc(O)nc(NC2CCCC2)n1)n1ncc2ccccc2c1=O (stereo not given),22.9
19,CCn1ncc(S(=O)(=O)N[C@@H]2CC[C@@H](n3ccnc3)[C@@H]2O)c1C,-3.4
20,CCN(Cc1cccnc1)CC1(C)Cc2c(N)nc(N)nc2O1 (stereo not given),0.705
21,Cc1cc(C2CCCN2C(=O)Nc2cn[nH]c2)on1 (stereo not given),1.24
22,CN1N=C(C(=O)NCCc2csc(-c3ccccc3)n2)CCC1=O,0.621

row,Structure (SMILES),cytotoxicity at 10 µM [%]
1,Cc1ccc(C2CSCCN2C(=O)NCc2cccnc2)cc1 (stereo not given),5.48
2,CCC(C)Oc1cc(C(=O)N(c2cccnc2)C(C)C)ccn1 (stereo not given),8.77
3,COc1cc(NC(=O)N(C)CCC2CC2)ncn1,-1.3
4,Cn1nc(Br)c2c(=O)n(CCc3ccccc3)cnc21,-1.4
5,CCc1c(C(=O)N2CCOC(C)(C)C2)cnn1-c1ccccn1,-7.92
6,COC(=O)C1(NCC(=O)Nc2cc(C)ccc2OC)CCCCC1,4.02
7,N#CC1(NC(=O)c2nccc3ccccc23)CCSCC1,8.8
8,Cc1cc(Cn2c(=O)c3c(C(F)(F)F)cc(C)nc3n2C)on1,-0.976
9,CCOc1ccc(Cl)cc1CCNC(=O)Cn1nc(C)ccc1=O,-3.91
10,O=C(CCn1ccnn1)N1CCCC(n2cncn2)C1 (stereo not given),-1.26
11,COC1CCN(c2ccc(F)cc2CN(C)S(C)(=O)=O)CC1,-12.5
12,Cc1cc(NCCC(=O)NC2CCCC2)nc(-c2ccncc2)n1,2.25
13,CNC(=O)CC1CCN(C(=O)NCC2(c3ccccc3F)CC2)CC1,4.27
14,CC(C)c1nc(C2CCCN2C(=O)c2ccc3nncn3c2)no1 (stereo not given),-10.3
15,CCS(=O)(=O)c1ccc(N2CCC(NC(=O)c3ccccn3)CC2)cc1,10.8
16,CC1CCN(C)c2ccccc2N1C(=O)c1ccc(=O)n(C)n1 (stereo not given),1.53
17,Cc1nnc(C(NS(=O)(=O)c2cc(F)c(C)cc2F)C(C)C)[nH]1 (stereo not given),-5.19
18,Cc1ccc(S(=O)(=O)NC(C)C#N)cc1Br (stereo not given),0.727
19,CC(NC(=O)CCS(=O)(=O)C1CCCC1)c1nc(-c2ccccc2)c[nH]1 (stereo not given),1.05
20,O=C(CCC1CCCO1)NCc1ccc(Br)cc1F (stereo not given),1.6
21,c1cnn(CCNCc2cnc(N3CCOCC3)nc2)c1,-1.73
22,CC(C(=O)Nc1cccc(Cl)c1)N1CCN(Cc2ncc[nH]2)CC1 (stereo not given),-8.64

row,Structure (SMILES),cytotoxicity at 10 µM [%]
1,CN(CC1CCCN(S(C)(=O)=O)C1)c1cnn(C)c1 (stereo not given),2.56
2,CNS(=O)(=O)c1csc(C(=O)N(C)Cc2sccc2C)c1,16.4
3,CN(Cc1cccs1)C(=O)Cn1cc(NC(=O)C(C)(C)C)cn1,-3.52
4,Cc1ccc(CNCc2nnc3n2CCCC3C(F)(F)F)o1 (stereo not given),19.5
5,CCc1nc(CNC(=O)Nc2ccc(C(=O)NC)cc2C)cs1,16.4
6,CC(C)S(=O)(=O)NCC1CCCN(C(=O)c2cccnc2)C1 (stereo not given),-7.16
7,O=C1NCCO[C@H]2CN(C(=O)Cc3csc4ccccc34)CC[C@@H]12,-101
8,COC[C@H]1CC[C@H]2[C@H](CCN2S(=O)(=O)c2ccccc2)O1,-1.45
9,O=C(c1ccnnc1)N1C[C@H](OCC2CCOCC2)[C@H]2OCCC[C@H]21,3.86
10,Cc1nc(CN2C(=O)CC[C@H]3[C@@H]2CCN3C(=O)c2ccsc2)cs1,1.8
11,Cc1nccn1Cc1nnc(C2CCCN(c3ncccn3)C2)n1C (stereo not given),-3.09
12,Cc1noc(C)c1CN(C)C(=O)CN1CC(c2ccccc2)CC1=O (stereo not given),-2.4
13,CNc1ncccc1CN1CCN(c2cc(NC3CC3)nc(N)n2)CC1,-6.58
14,CCCN1CCCn2nc(CNC(=O)CN(C)C3CCCC3)cc2C1,-0.992
15,c1cncc(NCCNC2CCCNC2)c1 (stereo not given),-4.5
16,O=C(NC1CC(=O)N(C2Cc3ccccc3C2)C1)c1ccsc1 (stereo not given),-1.98
17,CC(C)Cc1cc(C(=O)N2CCC(Oc3cccnc3)CC2)n(C)n1,-0.423
18,COC1CCCOC12CCN(C(=O)NCc1ccco1)CC2 (stereo not given),-15.3
19,CC(C)=CCN1CC2(CCN(Cc3ncc[nH]3)CC2)CC1=O,-10.8
20,CSc1cccc(CN(C)C(=O)Cn2ncc(N(C)C)cc2=O)c1,0.0849
21,OC1(CNCCc2csc(-c3cccnc3)n2)CCNC1 (stereo not given),2.76
22,CSc1ncccc1C(=O)N(C)C(C)Cc1ccccn1 (stereo not given),2.28

row,Structure (SMILES),cytotoxicity at 10 µM [%]
1,Cc1ccc(C(=O)N2CCC3(CC2)C(=O)NCCN3C)cc1O,-0.081
2,Cc1ccc(CCNC(=O)CC2COCCN2S(=O)(=O)N(C)C)o1 (stereo not given),3.39
3,O=C1NCC2(CCCN(C(=O)Cn3nc4ccccc4n3)CC2)O1 (stereo not given),-3.45
4,O=C(NCCc1c[nH]cn1)c1ccc(S(=O)(=O)NC2CCOC2)cc1 (stereo not given),-1.91
5,CCNC(=O)C(C)Oc1ccc(N(C)S(C)(=O)=O)cc1 (stereo not given),1.07
6,COc1ccc(CC2(CO)CCN(c3cc(C(N)=O)ccn3)CC2)cc1,-2.41
7,O=C(NCc1cc(O)ncn1)C1COc2ccccc2C1 (stereo not given),-9.76
8,COc1ccc(OCCN2CCCN(Cc3noc(C)n3)CC2)cc1,-6.12
9,CC(C)Oc1ccc(C(=O)N2CCCC2c2cnn(C)c2)cn1 (stereo not given),-6.37
10,CN(CC(=O)Nc1ccncc1)C1CCCN(c2cccnn2)C1 (stereo not given),-3.44
11,CCc1cnc(CN(C)C2CCN(Cc3nnc(C4CC4)n3C)C2)o1 (stereo not given),-5.09
12,CSCCC(=O)N1CCCN(Cc2cnn(C(C)C)c2)CC1,-25.3
13,CCOc1ccc(CNC(C)c2ccc3[nH]c(=O)[nH]c3c2)cc1 (stereo not given),-7.79
14,OCCN1CCC(CNCc2ccccc2OC(F)(F)F)CC1,-13.7
15,Cc1cnn(CC2CCCN2Cc2cc(C)on2)c1 (stereo not given),-8.51
16,Cc1cc(C)n(CC2CN(Cc3nnc(C)o3)CCO2)n1 (stereo not given),-7.95
17,CN(C)c1ccc(C(=O)Nc2cn[nH]c2)cc1,-0.279
18,CN(Cc1ccco1)C(=O)NC1CCCN(c2ncccn2)C1 (stereo not given),-13.6
19,COCCN1CCC(C(=O)c2cc(F)ccc2F)CC1,-9.47
20,Cc1ccc(CC(=O)N2CCCC(n3nc(C)cc3C)C2)cn1 (stereo not given),-8.54
21,COCCOc1ccc(NC(=O)C2CC(=O)N(CC3CC3)C2)cn1 (stereo not given),-30.7
22,COCCOc1ccc(NC(=O)C2CC(=O)N(C3CC3)C2)cn1 (stereo not given),-6.93

row,Structure (SMILES),cytotoxicity at 10 µM [%]
1,CN(C)c1ncccc1CNC(=O)N1CCCC1c1cccs1 (stereo not given),-12
2,Cc1nc(C)n(CC2CCCCN2CC(=O)Nc2nnc(C)s2)n1 (stereo not given),-10.6
3,NC(=O)CN1CCCN(C(=O)Cc2ccc(F)cc2)CC1,-9.17
4,Cc1c(C(=O)N2CCCC(n3cccn3)C2)nnn1-c1ccccc1 (stereo not given),-3.45
5,Cc1cnn(CC2CCCCN2C(=O)Cc2cn3ccsc3n2)c1 (stereo not given),-5.5
6,CCCc1nc(CN2CCCC(c3noc(C4CC4)n3)C2)no1 (stereo not given),-8.87
7,Cc1ccc(CC(=O)N2CCN(C3CCOC3=O)CC2)cc1 (stereo not given),-18.7
8,CCN(CC)CCNC(=O)c1cnc(C(C)(C)C)s1,-8.94
9,CN(CCc1ccccn1)S(=O)(=O)N1CCCC1c1ccco1 (stereo not given),-14.8
10,CC(C)c1ncncc1C(=O)NCCN1CCCS1(=O)=O,-8.98
11,CCNc1cc2c(nn1)CCN(C(=O)c1ccnc(N(C)C)c1)C2,-20.9
12,Cc1ccc(CN(C)C(=O)CN2CCOC(Cn3cncn3)C2)o1 (stereo not given),-7.98
13,CS(=O)(=O)NCc1cncc2c1CCN(C(=O)c1cccnc1)C2,5.12
14,CC(C)NC(=O)N1CCC2(CCC(=O)N2CCN2CCCC2)CC1,3.7
15,CCO[C@H]1CC[C@H]2[C@H]1OCCN2CCOCc1ccccc1,-111
16,Cc1ccoc1C(=O)N1CC[C@@H]2CN(C3CCOCC3)CCO[C@@H]2C1,-120
17,O=C1[C@H]2CN(c3ncccn3)C[C@H]2CN1Cc1ccncc1,-12.1
18,COCC1CN(Cc2csc(C)n2)Cc2nccn2C1 (stereo not given),3.16
19,CCS(=O)(=O)N1CCC[C@]2(C(=O)N(C)C)CN(c3ccccn3)C[C@@H]2C1,-8.93
20,Cc1cc(C(=O)N2CCC3(CC2)C(=O)N(C)CCN3CC2CC2)c(C)o1,-96.5
21,CN1CC(=O)N(c2ccccc2)CC12CCN(C(=O)CC1CC1)C2 (stereo not given),0.972
22,O=C(c1cccnc1)N1C[C@H]2CC[C@@H](C1)N(Cc1ncc[nH]1)C2,-13.2
